In ChEMBL document CHEMBL4020827, “Targeting Multiple Effector Pathways in Pancreatic Ductal Adenocarcinoma with a G-Quadruplex-Binding Small Molecule” (J Med Chem, 2018):

Columns and labels:
[1] = tested on: MIA PaCa-2; assay: Effect on TEAD3 gene expression in human MIAPaCa2 cells at 400 nM after 24 hrs by RNA sequence analysis relative to control; type: functional
How it was run: (§1)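 RNA-seq: cells seeded overnight in 60 mm plates (PANC-1 0.35 x 10^6, MIA PaCa-2 1.5 x 10^6 cells/well), then exposed to 400 nM compound for 6 or 24 h against untreated controls. Cell lines mycoplasma-free by RNA-capture ELISA and STR-profiled. Differentially expressed genes called at FDR < 0.1.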

[2] = tested on: MIA PaCa-2; assay: Effect on GLI2 gene expression in human MIAPaCa2 cells at 400 nM after 6 hrs by RNA sequence analysis relative to control; type: functional
How it was run: (§2)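 PANC-1 (0.35 x 10^6) or MIA PaCa-2 (1.5 x 10^6) cells seeded overnight in 60 mm plates, then exposed to 400 nM compound for 6 or 24 h; untreated cells as controls. Cells were mycoplasma-free and STR-certified. Differential expression by RNA-seq, called at FDR < 0.1.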

[3] = tested on: MIA PaCa-2; assay: Effect on ULK1 gene expression in human MIAPaCa2 cells at 400 nM after 6 hrs by RNA sequence analysis relative to control; type: functional; how it was run: as §1
[4] = tested on: PANC-1; assay: Effect on IGF2 gene expression in human PANC1 cells at 400 nM after 6 hrs by RNA sequence analysis relative to control; type: functional; how it was run: as §2
[5] = Binding affinity to 5'-FAM/3'-TAMRA labeled HSP90A promoter G-quadruplex DNA (unknown origin) assessed as change in melting temperature at 1 uM by FRET assay
How it was run: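 FRET melting of FAM/TAMRA dual-labelled promoter G4 oligonucleotides, 400 nM, annealed at 95 °C for 10 min in 60 mM potassium cacodylate (pH 7.4) then cooled to RT. Ligand at 1 μM in solution with 50 mM K+. Fluorescence (ex 450–495, em 515–545 nm) read every 0.5 °C over 30–100 °C with a 30 sec hold per step. ΔTm from curve fitting; triplicate measurements.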

[6] = tested on: PANC-1; assay: Effect on TEAD3 gene expression in human PANC1 cells at 400 nM after 6 hrs by RNA sequence analysis relative to control; type: functional; how it was run: as §1
[7] = tested on: PANC-1; assay: Effect on PIK3R2 gene expression in human PANC1 cells at 400 nM after 24 hrs by RNA sequence analysis relative to control; type: functional
[8] = tested on: CAPAN-1; assay: Growth inhibition of human Capan1 cells after 96 hrs by SRB assay; type: functional, cell-based; conditions: CAPAN-1, 96 h
How it was run: (§3)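 Cell lines kept at 37 °C, 5% CO2 in medium with 10% FBS and 2 mM L-glutamine. Compound dissolved in water, filter-sterilised, 10 mM stock diluted into media. Growth read by 96 h sulforhodamine B assay, absorbance at 540 nm. IC50 taken from mean absorbance per concentration as % of untreated wells, >3 individual determinations with standard deviations.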

[9] = tested on: PANC-1; assay: Effect on PRDM16 gene expression in human PANC1 cells at 400 nM after 6 hrs by RNA sequence analysis relative to control; type: functional
[10] = tested on: MIA PaCa-2; assay: Effect on IQSEC1 gene expression in human MIAPaCa2 cells at 400 nM after 6 hrs by RNA sequence analysis relative to control; type: functional; how it was run: as §2
[11] = species: Homo sapiens; assay: Stabilization of G-quadruplex DNA in human PANC1 cells assessed as increase in 53BP1 foci at 400 nM after 24 hrs by FITC/Cy5/DAPI staining based immunofluorescence assay relative to control; type: cell-based
How it was run: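 PANC-1 cells (8 x10^4 on coverslips) treated 24 h at 37 °C, or left untreated. Fixed in 4% paraformaldehyde, permeabilized with 0.1% Triton X-100, blocked in 2% milk. Stained with BG4 (20 nM), anti-FLAG and anti-53BP1, then Alexa-488/647 secondaries with DAPI. Deconvolved 100x z-stacks, 50-100 nuclei per replicate, three biological replicates; nuclear foci counted.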

[12] = tested on: PANC-1; assay: Effect on TEAD4 gene expression in human PANC1 cells at 400 nM after 24 hrs by RNA sequence analysis relative to control; type: functional; how it was run: as §1
[13] = tested on: MIA PaCa-2; assay: Effect on TEAD4 gene expression in human MIAPaCa2 cells at 400 nM after 24 hrs by RNA sequence analysis relative to control; type: functional; how it was run: as §1
[14] = tested on: BXPC-3; assay: Growth inhibition of human BxPC3 cells after 96 hrs by SRB assay; type: functional, cell-based; conditions: BXPC-3, 96 h; how it was run: as §3

**Q.** With O=C1c2ccc3c4c(c(NCCN5CCCC5)cc(c24)C(=O)N1CCCN1CCOCC1)C(=O)N(CCCN1CCOCC1)C3=O as the compound, how does the log2FC [1] read?
**A.** -0.66

**Q.** And the log2FC [2]?
**A.** -1.17

**Q.** And the log2FC [3]?
**A.** 0.03

**Q.** What about the log2FC [4] of the same compound?
**A.** -1.15

**Q.** What about the ΔTm [5] of the same compound?
**A.** 15.7 °C

**Q.** What about the log2FC [6] of the same compound?
**A.** -0.59

**Q.** And the log2FC [7]?
**A.** -0.88

**Q.** And the IC50 [8]?
**A.** 16 nM

**Q.** What about the log2FC [9] of the same compound?
**A.** -2.4

**Q.** And the log2FC [10]?
**A.** -1.11

**Q.** And the fold change (FC) [11]?
**A.** 2

**Q.** And the log2FC [12]?
**A.** -0.47

**Q.** What about the log2FC [13] of the same compound?
**A.** -0.31

**Q.** And the IC50 [14]?
**A.** 19 nM
